Bioassay records as filed in PubChem.
Compounds with a hit are over-represented: about 12% of the library has one in this group of screens.
L major viab: reduces viability of Leishmania major promastigotes; resazurin fluorescence viability; inhibition, % at 10 µM; 200,000 tested, 9% active; AID 1063; in the data active means inhibition above about 50%;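 further: promastigotes grown with compound for 44 hours at 28 °C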
Diaph inh CS: inhibits diaphorase or chemically oxidizes, flagging diaphorase assay artifacts; diaphorase resazurin-to-resorufin fluorescence, NADH, 16 min; bacterial (C. kluyveri) enzyme, not human; inhibition, % at 20 µM; 190,000 tested, 0.69% active;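 active means primary screen inhibition at 20 µM above a set limit, cut at about 50% in these data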;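 further: plate controls were DMSO with full reaction for no effect and wells lacking NADH for full effect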
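controls = No-NADH positive control and DMSO neutral control | system = Clostridium kluyveri diaphorase enzyme | timing = reaction incubation of 16 min at room temperature | signal = resorufin fluorescence 544/590 nm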
Cl transport mod: KCC2 (human) Cl- transport modulation | 190,000 tested, 2.2% active | KCC2 cells, thallium flux FluoZin-2 fluorescence | B-score of Tl+ flux slope (higher = more flux/activation; lower = inhibition) at 10 µM | Q9H2X9;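 active means thallium flux slope and its plate-corrected score both differing from the plate sample mean at a set confidence after two filtering rounds, in either direction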;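 further: slope of fluorescence scaled to starting intensity during 10 to 20 s after thallium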
Target sequence (Q9H2X9 whole entry, looked up): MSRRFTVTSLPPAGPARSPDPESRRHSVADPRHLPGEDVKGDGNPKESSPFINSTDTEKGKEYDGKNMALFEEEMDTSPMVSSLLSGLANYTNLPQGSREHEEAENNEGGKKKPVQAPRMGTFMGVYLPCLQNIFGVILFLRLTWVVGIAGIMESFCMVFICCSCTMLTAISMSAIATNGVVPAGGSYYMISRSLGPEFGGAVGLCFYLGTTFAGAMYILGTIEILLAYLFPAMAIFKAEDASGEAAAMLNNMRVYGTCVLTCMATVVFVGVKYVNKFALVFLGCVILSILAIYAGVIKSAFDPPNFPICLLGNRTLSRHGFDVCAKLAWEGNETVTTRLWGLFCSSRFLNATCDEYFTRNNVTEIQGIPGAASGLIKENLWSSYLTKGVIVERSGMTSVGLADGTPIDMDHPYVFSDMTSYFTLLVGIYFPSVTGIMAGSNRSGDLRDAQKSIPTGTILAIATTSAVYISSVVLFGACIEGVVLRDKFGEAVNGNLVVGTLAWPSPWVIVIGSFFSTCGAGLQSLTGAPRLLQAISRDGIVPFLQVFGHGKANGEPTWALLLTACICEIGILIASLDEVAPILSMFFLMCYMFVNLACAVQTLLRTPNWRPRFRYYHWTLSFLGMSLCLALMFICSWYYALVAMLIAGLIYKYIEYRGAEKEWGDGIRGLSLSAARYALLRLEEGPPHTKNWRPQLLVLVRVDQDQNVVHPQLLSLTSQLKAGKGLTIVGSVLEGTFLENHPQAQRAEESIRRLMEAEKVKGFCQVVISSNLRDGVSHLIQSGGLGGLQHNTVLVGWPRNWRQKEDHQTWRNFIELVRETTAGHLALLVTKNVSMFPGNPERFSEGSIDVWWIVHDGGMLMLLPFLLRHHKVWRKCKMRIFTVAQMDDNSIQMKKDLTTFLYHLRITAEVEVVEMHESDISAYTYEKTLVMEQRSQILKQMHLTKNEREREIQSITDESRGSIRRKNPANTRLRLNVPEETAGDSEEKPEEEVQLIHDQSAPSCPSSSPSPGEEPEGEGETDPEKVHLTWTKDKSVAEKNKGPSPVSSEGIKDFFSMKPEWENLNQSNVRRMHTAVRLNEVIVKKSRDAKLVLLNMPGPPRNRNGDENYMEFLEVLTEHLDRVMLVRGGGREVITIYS
WT yeast gro inh: growth inhibition of WT yeast, mitochondrial fusion screen; AID 1362; mitochondrial fusion phenotypic screen, WT strain; 190,000 tested, 2.1% active; inhibition, % at 10 µM; in the data active means inhibition above about 58%; tested in S. cerevisiae
ROMK mod: modulates human ROMK potassium channel activity; 130,000 tested, 2% active; P48048; AID 1918; B-score at 10 µM; Tet-inducible ROMK, thallium flux fluorescence; actives lie on both sides;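 active means signal ratio slope over the read window, or its plate-corrected B-score, at least 3 SD from the plate mean, either direction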;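 further: B-score of the F/F0 ratio slope over 7 to 12 s after thallium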
Diaphorase act: diaphorase activation or chemical reduction counter-screen. Diaphorase/resazurin coupled assay, resorufin fluorescence, 16 min; stronger effect = higher value; 1 = vehicle wells, 0 = NADH-free wells. activation factor at 20 µM. 190,000 tested, 0.005% active. AID 1229;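 active means diaphorase activity raised at least twofold by the compound at 20 µM; inactive means activation factor below 2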
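test system = bacterial diaphorase enzyme (C. kluyveri) | quantity = enzyme 0.07 U/mL final | reagent = NADH substrate 0.114 mM plus resazurin dye 0.1 mM, final | incubation = 16 min enzyme reaction, ambient temperature | buffer or medium = HEPES pH 7.4 buffer with MgCl2 and Tween 20 | signal = fluorescence of resorufin, 544 nm excitation, 590 nm emission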
* marks the source's active call; other numbers are inactive results; i = inactive; . = no result given; ! = not confirmed by another sample.

SMILES | L major viab | Diaph inh CS | Cl transport mod | WT yeast gro inh | ROMK mod | Diaphorase act
COc1ccc(/C=N/NC(=O)c2nc(Cl)c(Cl)c(N)c2Cl)cc1COc1ccc(F)cc1F | 0 | 5 | -3 | -3 | . | 1
CCN(CC)CC#CC(OC)(c1ccccc1)c1ccccc1 | 64* | 14 | -1.3 | 11 | 0.043 | 0.9
CCOC(=O)c1c(C)[nH]c(C)c1C(=O)COC(=O)/C=C/c1ccc(Cl)cc1 | 4 | 27 | -2.1 | 74* | 0.25 | 0.7
Cc1ccc(CNC(=O)CSc2nc3[nH]ncc3c(=O)[nH]2)cc1 | -8 | 20 | 1.5 | 5 | 0.84 | 0.8
NC(=O)C1(N2CCCCC2)CCN(C(=S)Nc2cc(F)cc(F)c2)CC1 | -2 | 0 | -0.21 | 23 | 0.33 | 1
COc1cc(C2C(C(=O)/C=C/c3ccccc3)=C(O)C(=O)N2c2ccccn2)ccc1O (stereo not given) | -1 | 17 | -0.082 | -65 | -0.14 | 0.8
C=CCn1c(SCC(=O)N(C)C)nc2cc(C(=O)O)ccc2c1=O | -4 | 12 | 0.85 | -2 | 0.036 | 0.9
Cc1[nH]c2ccc(-c3n[nH]c(=S)n3Cc3ccccc3)cc2c1C | 3 | 28 | -1.3 | -11 | 1 | 0.7
COCc1ccc(O)c2ncccc12 | 100* | 30 | -0.063 | 4 | 1.9 | 0.7
Cc1ccc(NC(=O)CCN2C(=O)c3cccc4cccc(c34)C2=O)cc1 | -2 | -22 | 0.24 | -6 | 0.39 | 1.2
S=C(NNc1ccc2ccccc2c1)NC1CCCCC1 | 13 | 22 | 0 | 78* | . | 0.8
Cc1cc(N/N=C\c2ccccc2)nc(-c2ccccc2O)n1 | 74* | 14 | 0.6 | 36 | 0.35 | 0.9
CCOC(=O)c1c(CNCCN(CC)CC)n(C)c2cc(Br)c(OC)cc12 | 100* | 9 | -3* | 5 | -2.2 | 0.9
COC(=O)C1=C(C)N(CCc2cc(OC)c(OC)c(OC)c2)C(=O)N[C@H]1c1ccc(Br)cc1 | 11 | 30 | -0.78 | 8 | -0.12 | 0.7
O=C(Nc1nccs1)c1ccc(COc2ccccc2Cl)o1 | 3 | 9 | 0.074 | 8 | 0.79 | 0.9
CC(C)(C)C1CCC(OCC(O)CN2CCCC2)CC1 (stereo not given) | 100* | -14 | 1.1 | 8 | -0.92 | 1.1
COc1ccc(-c2ccc(OC)cc2)cc1 | -4 | -12 | 0.42 | -8 | -0.27 | 1.1
S=C(Nc1ccc(Cl)c(Cl)c1)NC1CCCCC1 | 18 | 4 | -0.48 | -13 | . | 1
O=C(O)C1C(c2ccccc2)C(C(=O)OCc2ccco2)C1c1ccccc1 (stereo not given) | -8 | 16 | -0.23 | -4 | 0.088 | 0.8
COc1cc(C(=O)O/N=C(\N)c2ccc([N+](=O)[O-])cc2)cc(OC)c1OC | 56* | 11 | -0.62 | 9 | 0.26 | 0.9
Cc1ccc(/C=C2/NC(=O)N(c3ccccc3)C2=O)o1 | 0 | 22 | 0.044 | 3 | . | 0.8
COc1ccc(C2C(C#N)=C(/N=C/N3CCN(C)CC3)OC3=C2C(=O)CC(C)(C)C3)cc1 (stereo not given) | 100* | 19 | . | -11 | . | 0.8
Cc1ccccc1S(=O)(=O)Cc1ccc(C(=O)NCc2ccc(F)cc2)o1 | 9 | 5 | 0.037 | -4 | 0.38 | 0.9
Cc1ccc(Cn2nc(C)c3cc(C(=O)OCC(N)=O)sc32)cc1 | -2 | 1 | 0.4 | 9 | -0.13 | 1
[O-][n+]1onc2c3ccnnc3ccc21 | 1 | 20 | 1 | 5 | . | 0.8
SMILES | L major viab | Diaph inh CS | Cl transport mod | WT yeast gro inh | ROMK mod | Diaphorase act
Cc1[nH][nH]c(=O)c1C(c1c(C)[nH][nH]c1=O)c1cn(Cc2ccccc2Cl)c2ccccc12 | 28 | 49 | -0.97 | 63* | -2.1 | 0.5
COc1ccc(C(=O)c2c(C(F)(F)F)oc3c2C(=O)c2ccccc2C3=O)cc1OC | 100* | 18 | . | 90* | -0.98 | 0.8
CCC(C)NC(=O)COc1ccc(Br)c(C)c1 (stereo not given) | 2 | 14 | 0.7 | 3 | -1 | 0.9
Brc1ccc(C2=CC(c3cccs3)n3ncnc3N2)cc1 (stereo not given) | 7 | 5 | i | 68* | . | 0.9
O=C(NCCc1c[nH]c2ccccc12)C1CCC(Cn2c(=S)[nH]c3ccccc3c2=O)CC1 (stereo not given) | 100* | 12 | 0.64 | -9 | . | 0.9
COc1ccc(-c2cc(C3CCN(c4cc(Cl)nc(N)n4)CC3)[nH]n2)cc1 | 31 | 26 | -0.69 | 62* | . | 0.7
NC(=O)C1CCN(CCC(=O)Nc2ccc3c(c2)CCC3)CC1 | 80* | 14 | -3.3 | -9 | -0.0054 | 0.9
CCCC(=O)NC(=S)Nc1cc(-c2nc3ncccc3o2)ccc1C | . | . | -0.21 | . | . | .
FC(F)(F)c1cc(-c2cccs2)nc2ncnn12 | -7 | -10 | 0.018 | 0 | 0.18 | 1.1
CC(C)(C)OC(=O)CNC(=O)c1[nH]cnc1C(=O)Nc1ccc(Cl)cc1 | . | . | 1.4 | . | . | .
COc1ccc(Cl)cc1C(=O)Nc1ccc(NC(=O)c2ccco2)cc1 | -5 | 3 | 1.1 | -5 | . | 1
CN1N=C(/C=C/c2ccccc2)CCC1=O | -10 | 5 | . | 30 | 0.64 | 1
Cc1ccc(C)n1-c1ccc(C(=O)NC2CCN(Cc3ccccc3)CC2)cc1 | 81* | -2 | 0.52 | -8 | -0.85 | 1
Cc1ccc(S(=O)(=O)N2CCN(S(=O)(=O)c3ccccc3)C2c2ccc(N(C)C)cc2)cc1 (stereo not given) | 89* | 26 | -0.54 | 15 | 0.94 | 0.7
O=C(CN1CCOCC1)N1CCCc2ccccc21 | -5 | -6 | 0.86 | -15 | -0.038 | 1.1
COc1ccc2[nH]c(C)c(CCNC(=S)Nc3ccc(C)cc3)c2c1 | 92* | 26 | -0.61 | 3 | 0.21 | 0.7
Cn1cc(P(=S)(N2CCOCC2)N2CCOCC2)cc1P(=S)(N1CCOCC1)N1CCOCC1 | -7 | 6 | -0.67 | 4 | -0.053 | 0.9
OC(CNCc1ccc(Cl)cc1)(c1ccccc1)c1ccc(F)cc1 (stereo not given) | 17 | 14 | 0.74 | 71* | -1.3 | 0.9
O=C(NCc1cccnc1)c1ccc(CS(=O)(=O)c2ccc(Cl)cc2)o1 | -3 | 6 | -5.3* | 8 | . | 0.9
COCC1=C(C(=O)OC)C(c2ccco2)n2ncnc2N1 (stereo not given) | . | . | -0.0059 | . | . | .
CCn1c(CNC(=O)Cc2ccc(OC)cc2)nnc1SCC(=O)NC1CCCCC1 | -8 | 0 | -0.32 | -9 | -0.9 | 1
C#CCNC(=O)C1=C[C@@H](C2CCCCC2)[C@H](CCCO)[C@@H](OCC)O1 | 0 | 17 | 0.49 | 1 | . | 0.8
Cc1ccc(S(=O)(=O)NNC(=O)c2cc3cc4ccccc4nc3s2)cc1 | 92* | 24 | . | 22 | . | 0.8
COc1ccc(-n2nnnc2SCC(=O)Nc2nc3c(s2)CCCC3)cc1 | 7 | 17 | -1.5 | 19 | . | 0.8
CCOc1cc(C(=S)N2CCCC2)ccc1OC(=O)Cc1ccc(F)cc1 | -5 | -3 | -4.4 | 9 | 0.41 | 1
CC(=O)Nc1c(I)c(NC(C)=O)c(I)c(C(=O)O)c1I | 2 | 1 | 10*! | 0 | . | 1
O=C(CN1CCCc2ccccc21)Nc1ccc(F)cc1[N+](=O)[O-] | -3 | 2 | -0.32 | -1 | -0.026 | 1
